Reference: ChEMBL document CHEMBL1121694, “2-(Aminomethyl)phenols, a new class of saluretic agents. 3. Effects of functional group reorientation and modification” (1981)

Tests used:
Canis familiaris [1] = experiment: Compound was tested for the saluretic property in dogs after intravenous administration of 5 mg/kg; >900 micro equivalents of Na+ excreted per minute; format: functional, Canis lupus familiaris
In short: (§1)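 Each dog score comes from one animal (body weight 15.2-21 kg) given the dose as a single stat administration. The standard dose is 5 mg/kg unless another is designated. Protocol and scoring system are referenced to earlier work.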

Rattus norvegicus = experiment: Evaluated for the saluretic property in rats after oral administration; score represents micro equivalents of Na+ excreted at a given mg/kg dose; format: functional
In short: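 The score is the geometric mean of three animals per cage, with three cages per dose. Protocol and scoring system are referenced to earlier work.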

Canis familiaris [2] = experiment: Compound was tested for the saluretic property in dogs after intravenous administration of 5 mg/kg; 600-799 micro equivalents of Na+ excreted per minute; format: functional, Canis lupus familiaris; in short: as §1
Canis familiaris [3] = experiment: Tested for the saluretic property in dogs after intravenous administration of 5 mg/kg; 0-99 micro equivalents of Na+ excreted per minute; format: functional, Canis lupus familiaris; in short: as §1
Canis familiaris [4] = experiment: Compound was tested for the saluretic property in dogs after intravenous administration of 1 mg/kg; >900 micro equivalents of Na+ excreted per minute; format: functional, Canis lupus familiaris; in short: as §1
Canis familiaris [5] = experiment: Compound was tested for the saluretic property in dogs after intravenous administration of 10 mg/kg; format: functional, Canis lupus familiaris; in short: as §1
Canis familiaris [6] = experiment: Compound was tested for the saluretic property in dogs after intravenous administration of 5 mg/kg; 800-899 micro equivalents of Na+ excreted at a given mg/kg dose; format: functional, Canis lupus familiaris; in short: as §1
Canis familiaris [7] = experiment: Compound was tested for the saluretic property in dogs after intravenous administration of 5 mg/kg; 100-249 micro equivalents of Na+ excreted per minute; format: functional, Canis lupus familiaris
Canis familiaris [8] = experiment: Compound was tested for the saluretic property in dogs after intravenous administration of 5 mg/kg; activity above 5 mg/kg; format: functional, organism-based; settings: Canis lupus familiaris; in short: as §1
Canis familiaris [9] = experiment: Compound was evaluated for the saluretic property in dog after iv administration; score represents micro equivalents of Na+ excreted at a given mg/kg dose; format: functional, Canis lupus familiaris; in short: as §1

| SMILES | Score (Rattus norvegicus) | Score (Canis familiaris [3]) | further results |
| --- | --- | --- | --- |
| CC(C)(C)c1cc(Cl)c(O)c(CN)c1.Cl | 6 | – | Score (Canis familiaris [1]): 6 |
| COc1c(Cl)c(O)c(CN)c(OC)c1Cl.Cl | 5 | – | Score (Canis familiaris [1]): 6 |
| CC(C)(C)c1cc(I)c(O)c(CN)c1.Cl | 6 | – | Score (Canis familiaris [2]): 4 |
| COc1c(Cl)c(O)c(C=O)c(OC)c1Cl | 0 | 0 | – |
| NS(=O)(=O)c1cc(C(=O)O)c(NCc2ccco2)cc1Cl [FUROSEMIDE] | 3 | – | Score (Canis familiaris [4]): 6 |
| NCc1c(Cl)cc(Cl)c(O)c1Cl | 0 | – | Score (Canis familiaris [5]): 0 |
| Cl.NCc1c(O)c(Cl)cc(Cl)c1Cl | 3 | – | Score (Canis familiaris [6]): 5 |
| Nc1c(O)c(Cl)cc(Cl)c1Cl | 0 | – | – |
| Cl.NCc1c(N)c(Cl)cc(Cl)c1Cl | – | 0 | – |
| Cl.NCC(O)c1c(O)c(Cl)cc(Cl)c1Cl (centres undefined) | 0 | – | Score (Canis familiaris [7]): 1 |
| Cl.NCc1cc(Cl)c(O)c(Cl)c1Cl | 0 | 0 | – |
| NS(=O)(=O)c1cc2c(cc1Cl)NCNS2(=O)=O [HYDROCHLOROTHIAZIDE] | 2 | – | Score (Canis familiaris [7]): 1 |
| Cl.NCCc1c(O)c(Cl)cc(Cl)c1Cl | 1 | – | Score (Canis familiaris [7]): 1 |
| NS(=O)(=O)c1c(O)c(Cl)cc(Cl)c1Cl | 0 | – | – |
| CC(C)(C)c1cc(I)c(O)c(C(=O)O)c1 | 0 | – | Score (Canis familiaris [7]): 1 |
| Cl.NCc1cc(Cl)cc(Cl)c1 | 0 | 0 | – |
| NCc1cc(Cl)cc(Cl)c1O | 2 | – | Score (Canis familiaris [8]): activity above 5 mg/kg |
| OCc1c(O)c(Cl)cc(Cl)c1Cl | 0 | 0 | – |
| COc1c(Cl)c(O)c(C(=O)O)c(OC)c1Cl | 0 | 0 | – |
| CC(C)(C)c1cc(Cl)c(O)c(CCCN)c1 | – | – | Score (Canis familiaris [9]): 0 |
| O=C(O)c1c(O)c(Cl)cc(Cl)c1Cl | 0 | – | – |
| O=Cc1c(O)c(Cl)cc(Cl)c1Cl | 0 | 0 | – |
